MC4R ag barr – MC4R agonists recruiting beta-arrestin, primary screen, cell-based, luminescence, agonist arm of biased-ligand search; U2OS MC4R beta-arrestin complementation; percent of melanotan II response, DMSO zero; activation, % at 8.9 µM; actives 0.98% (n = 360,000); AID 540308, 2011;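 active = activation above a per-plate cutoff, the mean activation of sample wells on that plate plus 3 SD, cut at about 8% in these data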
Target sequence (P32245 whole entry, looked up): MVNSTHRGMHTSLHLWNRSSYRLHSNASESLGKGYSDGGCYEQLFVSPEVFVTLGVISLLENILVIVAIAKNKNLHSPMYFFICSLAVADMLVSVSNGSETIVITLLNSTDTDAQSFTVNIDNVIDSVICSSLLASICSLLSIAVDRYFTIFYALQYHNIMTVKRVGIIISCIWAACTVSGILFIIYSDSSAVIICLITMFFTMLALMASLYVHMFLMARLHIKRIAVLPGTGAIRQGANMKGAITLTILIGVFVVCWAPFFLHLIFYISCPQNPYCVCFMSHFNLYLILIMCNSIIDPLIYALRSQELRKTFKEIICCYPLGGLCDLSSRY
T cell modulator – modulators of CD8 T cell-vesicle binding, primary screen, mouse 2C CD8+ T cells, flow cytometry | 2C CD8+ T cell-vesicle binding; hits give low values | response (vesicle binding), % at 7 µM | actives 0.068% (n = 330,000);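 active = response, share of CD8 T cells binding vesicles, and their 90th percentile fluorescence all below set limits, cut at about 80% in these data, passing the limit was not always enough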;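 also: values below 100% mean blocked vesicle binding to the CD8+ T cells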
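Material: 2C TCR transgenic mouse naive CD8+ T cells, MACS-purified. Also added: QL9-charged Drosophila Ld/ICAM-1/B7-1 vesicles. Timing: binding 1.5 h at 37 °C. Measured by: high-throughput flow cytometry with anti-B7-1 and anti-CD8 staining. Read-out: percent CD8+ FL2 mean versus row control. Controls: Unloaded micro-vesicles (low), QL9 vesicles with 0.7% DMSO (high).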
EP2 mod – EP2 receptor modulators, cAMP readout, primary screen, cell-based, HTRF cAMP, PGE2 stimulation; Prostaglandin E2 receptor EP2 subtype (Homo sapiens), P43116; actives 0.83% (n = 260,000); EP2-expressing cells, cAMP HTRF FRET, PGE2 co-stimulation; induction, % at 25 µM; AID 940, 2007;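 active = compounds whose cAMP rise, as percent of the full-agonist control response, exceeds 60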;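 also: rat C6 glioma line stably carrying human EP2 under a CMV promoter; the protocol text gives 20 µM as final concentration; 100% = response of wells given 1 µM PGE2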
MC4R antag cAMP – MC4R antagonists of cAMP signaling, primary screen, cell-based, TR-FRET, antagonist arm of biased-ligand search; actives 0.48% (n = 360,000); inhibition, % at 6.5 µM; MC4R-expressing cells, MTII-stimulated cAMP, LANCE TR-FRET;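 active = inhibition above its plate's cutoff, the mean of tested wells on that plate plus 3 SD, cut at about 29% in these data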;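 also: 0% = Melanotan II alone and 100% = Melanotan II plus saturating MCL0020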
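Test system: U2OS cells stably expressing human melanocortin 4 receptor (MC4R); also added: Melanotan II challenge; compound: 6.5 µM single dose; timing: 30-min compound preincubation, 1-h Melanotan II challenge, 1-h detection, room temperature; signal: Eu-cAMP/anti-cAMP TR-FRET, emission 671 nm; repeats: one well per compound, no replicates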
EP2 antag – human EP2 receptor antagonists, primary screen, TR-FRET cAMP, C6 glioma cells; Prostaglandin E2 receptor EP2 subtype (Homo sapiens), P43116; AID 1422, 2008; actives 0.52% (n = 260,000); C6 glioma cells expressing human EP2; cells stimulated with saturating PGE2; inhibition, % at 25 µM;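 active = percent inhibition above 40 after rounding to a whole number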;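 also: rat C6 glioma host cells with rolipram phosphodiesterase inhibitor present; the protocol text gives 20 µM as final concentration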
Exocytosis inh – LAMP-1 surface exposure blockers, TALL-104 cells – cell-based, flow cytometry, MLPCN library, primary screen. actives 0.66% (n = 360,000). inhibition, % at 10 µM. TALL-104 LAMP-1 surface exposure; cells stimulated with thapsigargin and PMA;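 active = inhibition above about 55%, limit read from the data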
* marks the source's active call; other numbers are inactive results; i = inactive; / = no result given. This is a sample that favours compounds with a hit; in the whole collection about 2.6% have one here.

SMILES	MC4R ag barr	T cell modulator	EP2 mod	MC4R antag cAMP	EP2 antag	Exocytosis inh
Cc1ccc2c(CC(=O)N(CCN(C)C)C3CCN(C)CC3)coc2c1	/	/	-32	/	4	/
C[C@@H]1[C@H]2C=C[C@@H]1[C@H](c1c3ccc(=O)c(O)c-3oc3c(O)c(O)ccc13)[C@@H]2C(=O)O	/	/	-10	/	45*	/
CC(C)[C@]1(O)[C@@H](OC(=O)c2ccc[nH]2)[C@@]2(O)[C@@]3(C)C[C@]4(O)O[C@@]5([C@H](O)[C@@H](C)CC[C@@]35O)[C@@]2(O)[C@@]41C	/	/	6	/	51*	/
O=C(Nc1cccc(Cl)c1)OCC#CCN1CCCC1	-1	/	/	-1	/	10
CC(C)c1ccc(N2C(=O)NC(=O)/C(=C/C=C/c3ccco3)C2=O)cc1	0	194	-6	9	59*	6
CN1C(=O)/C(=C\c2ccc(Br)s2)C(=O)NC1=S	1	293	/	28	/	-1
Cc1ccc(C2=CCN(CC(=O)Nc3nc4c(s3)CCCC4)CC2)o1	/	/	-80	/	6	/
COC(=O)C1C(OC(=O)c2ccccc2)CC2CCC1N2C (configuration not stated)	0	187	-15	1	15	-3
CC[C@@]1(O)C[C@H](O[C@H]2C[C@H](N(C)C)[C@H](O)[C@H](C)O2)c2c(cc3c(c2O)C(=O)c2c(O)cccc2C3=O)[C@H]1C(=O)OC	/	/	-40	/	18	/
Cc1cc(C)cc(N2C(=O)NC(=O)/C(=C\C=C\c3ccco3)C2=O)c1	0	298	-81	1	87*	50
c1ccc2c([C@@H]3CCN(CCN4CCOCC4)C3)c[nH]c2c1	/	/	13	/	53*	/
CC1=NN(c2ccccc2)C(=O)[C@H]1N=Nc1ccc([As](=O)(O)O)c(O)c1	/	/	46	/	43*	/
Cc1ccc(N2C(=O)NC(=O)/C(=C/C=C/c3ccco3)C2=O)cc1	0	285	-11	-1	114*	46
COc1ccc(OCC(=O)N2CCN(C3CCC(c4ccccc4)CC3)CC2)cc1 (configuration not stated)	-2	350	-5	-1	4	0
Cn1c(O)c(C=Nc2ccccc2Sc2ccccc2)c(=O)n(C)c1=O	0	678	61*	22	6	0
Cc1oc(-c2cccs2)nc1CSCC(=O)N1CCC2(CC1)OCCO2	-2	542	-1	-1	11	-2
O=S(=O)(Nc1nccs1)c1ccc([As](=O)(O)O)cc1	/	/	11	/	12	/
CCCCN1C(=O)/C(=C/C=C/c2ccco2)C(=O)NC1=S	1	/	7	-1	10	3
CCc1c(C(=O)NN2C(=O)C3C4CCC(O4)C3C2=O)csc1C (configuration not stated)	-1	408	16	27	5	-7
Nc1ccccc1O.O.O=C(O)[C@H]1[O][Sb][O][C@H]1C(=O)O	/	/	-4	/	54*	/
CC(C)(C)NS(=O)(=O)c1ccc(OCC(=O)N2CCN(Cc3ccccc3)CC2)cc1	-1	224	-19	-4	12	-4
CN1CCc2cc3c(c4c2C1Cc1ccccc1-4)OCO3 (configuration not stated)	0	126	/	4	/	80*
C/C(=N\NC(=O)c1ccncc1)c1c(O)[nH]c(=O)[nH]c1=O	/	/	/	/	13	/
OCC[n+]1c2ccccc2nc2ccc(N3CCOCC3)cc21	-2	173	-117	-16	101*	-4
O=C(Nc1ccccc1)c1c(O)c2c(n(Cc3ccco3)c1=O)CCCC2	-3	504	65*	13	4	3
SMILES	MC4R ag barr	T cell modulator	EP2 mod	MC4R antag cAMP	EP2 antag	Exocytosis inh
CN1CCCN(C(=O)COc2cccc(C(F)(F)F)c2)CC1	-3	98	/	-2	/	-2
NS(=O)(=O)c1ccc(-c2ccc([As](=O)(O)O)cc2)cc1	/	/	19	/	45*	/
O=C(O)CS(=O)(=O)C(c1ccccc1)c1ccccc1	/	/	-14	/	12	/
Cc1nc2ccccc2cc1C[N+]12CN3CN(CN(C3)C1)C2	/	/	6	/	50*	/
O=C(Nc1cccc(Cl)c1)c1c(O)c2c(n(Cc3ccco3)c1=O)CCCC2	/	422	/	/	6	/
Cc1ccc(S(=O)ON2CCC(C(=O)O)(c3ccccc3)CC2)cc1 (configuration not stated)	/	/	20	/	45*	/
CC12CCC3C(CCC4(O)CC(O)CCC34C=NO)C1(O)CCC2C1=COC(=O)C1 (configuration not stated)	26*	/	/	2	/	-5
C[C@H]1CN(Cc2ccco2)CCN1C(=O)Cc1ccccc1F	/	/	-17	/	/	/
C=CCn1c(O)c(C(C)=NCc2ccc3c(c2)OCO3)c(=O)[nH]c1=O	0	i	-18	-1	10	-16
CN(CCC(=O)O)C1=Nc2ccc(Cl)cc2C(c2ccccc2)=[N+]([O-])C1	/	/	14	/	50*	/
COc1cc2c3cc1Oc1cc(ccc1O)C[C@@H]1c4c(cc(OC)c(O)c4Oc4ccc(cc4)C[C@H]3N(C)CC2)CCN1C	1	473	-18	5	18	11
COC1CCC(OC2CC(C3(C)CCC4(CC(O)C(C)C(C(C)/C=C(\C)C(=O)C(C)CC(C)C(=O)O)O4)O3)OC3(OC(C4OC(O)(CO)C(C)CC4C)CC3C)C2C)OC1C (configuration not stated)	19*	/	/	8	/	78*
O=C1C(Cl)=C(Cl)C(=O)C(Cl)=C1Cl	/	/	-36	/	109*	/
C#CCOc1ccc(CN2C3CCC2CC(O)(c2nccn2C)C3)cc1OC (configuration not stated)	/	/	-15	/	4	/
O=C(O)C(O)(c1ccc(-c2ccccc2)cc1)c1ccc(-c2ccccc2)cc1	/	/	12	/	41*	/
c1cnc(N2CCNCC2)nc1	-1	117	19	3	10	-3
Cc1ccccc1C(=O)N1CC1C (configuration not stated)	0	/	/	4	/	-2
Oc1c(Cl)c(Cl)c(Cl)c(Cl)c1Cl (tested in a mixture with another compound)	/	/	-21	/	65*	/
C[C@@H]1O[C@@H](O[C@H]2C[C@@H](O)[C@]3(CO)[C@H]4[C@H](O)C[C@]5(C)[C@@H](C6=CC(=O)OC6)CC[C@]5(O)[C@@H]4CC[C@]3(O)C2)[C@H](O)[C@H](O)[C@H]1O	35*	441	0	-4	9	3
O=c1c2ccccc2nc(/C=C/c2ccccn2)n1-c1ccccc1Cl	/	/	35	/	11	/

Screens as filed in PubChem BioAssay.
